# Source: PubChem (The Scripps Research Institute Molecular Screening Center)
# rCAG binder: binds r(CAG) RNA repeats | AID 651821 | r(CAG) RNA repeat, TO-PRO-1 dye displacement fluorescence | hit rate 1.3% among 370,000 | inhibition, % at 3 µM;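 active = inhibition above the plate cutoff, the mean of all test compounds on that plate plus 3 SD, cut at about 35% in these data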;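 note: 0% = DMSO alone and 100% = 100 µM mitoxantrone as full dye displacement; higher means more dye released from RNA so lower well fluorescence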
# SIAE primary: inhibitors of human sialic acid acetylesterase SIAE. AID 1053197. hit rate 0.69% among 370,000. Q9HAT2. SIAE FP-Rh probe binding, fluorescence polarization. inhibition, % at 9.66 µM;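 active = inhibition above a cutoff: mean of compounds within the control limits plus 3 SD of those, cut at about 17% in these data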;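 note: 0% = plate median of compound wells and 100% = probe without SIAE protein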
# mABHD4 FP: ABHD4 (mouse) inhibition, primary FP screen. Q8VD66. purified mABHD4, FP-Rh probe fluorescence polarization. hit rate 0.54% among 370,000. inhibition, % at 8.92 µM. AID 720543;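 active = inhibition exceeding the mean over every tested compound plus 3 SD, cut at about 30% in these data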;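 note: 0% = plate median of compound wells and 100% = S159A mutant with DMSO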
#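 Material: mouse ABHD4 enzyme, wild type; Benchmarks: S159A mutant high control, sample median low control; Buffer or medium: HEPES pH 7.0, NaCl, Pluronic buffer; Signal: fluorescence polarization; Read-out: percent inhibition of probe binding, normalized to plate controls; Timing: pre-incubation 45 min, probe exposure 60 min, at 25 °C; Dosing: 8.92 µM, single dose.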
# TCR-CD3 inh: blocks the human TCR-CD3 interaction; TAMRA-labeled TCR probe fluorescence, biochemical; hit rate 0.37% among 360,000; inhibition, % at 9.4 µM; in the data active = inhibition above about 19%;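 note: recombinant mutant TCR 2C K166C tagged with TAMRA read by polarization; 0% = receptor in buffer alone and 100% = receptor with positive control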
# HTRA1 inhibitor: inhibitors of human serine peptidase HTRA1 | inhibition, % at 5.96 µM | hit rate 0.5% among 340,000 | Q92743 | AID 504803 | recombinant HTRA1, FP-rhodamine activity-based probe, fluorescence polarization; in the data active = inhibition above about 36%;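 note: 0% = enzyme with DMSO and 100% = wells lacking enzyme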
# Target sequence (Q92743 whole entry, looked up): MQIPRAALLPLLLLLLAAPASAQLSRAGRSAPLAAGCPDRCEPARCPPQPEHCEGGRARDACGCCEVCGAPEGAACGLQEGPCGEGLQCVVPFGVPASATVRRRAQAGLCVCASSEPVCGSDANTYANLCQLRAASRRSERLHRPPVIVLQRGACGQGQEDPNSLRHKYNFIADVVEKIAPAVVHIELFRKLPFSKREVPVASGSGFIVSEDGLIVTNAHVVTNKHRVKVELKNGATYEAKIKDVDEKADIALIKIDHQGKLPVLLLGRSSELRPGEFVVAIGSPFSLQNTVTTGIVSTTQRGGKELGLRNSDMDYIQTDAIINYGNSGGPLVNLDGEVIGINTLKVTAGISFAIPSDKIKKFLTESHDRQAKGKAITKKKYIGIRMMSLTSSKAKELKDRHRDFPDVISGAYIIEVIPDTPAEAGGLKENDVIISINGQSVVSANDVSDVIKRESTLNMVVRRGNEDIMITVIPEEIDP
# SIAE confirm: confirmation of human SIAE inhibitors | shares compounds with SIAE primary | SIAE FP-Rh activity-based probe, fluorescence polarization | inhibition, % at 9.66 µM | hit rate 13% among 2,300 | AID 1117263;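 active = mean inhibition of the replicates above the hit cutoff set in the primary screen, cut at about 17% in these data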;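 note: 0% = SIAE with DMSO and probe and 100% = probe without SIAE; inhibitors lower polarization as more probe stays unbound to SIAE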
# Active calls of the source: *; · = no result shown. An excerpt weighted towards active compounds, which were near 2.5% of everything screened.
SMILES,rCAG binder,SIAE primary,mABHD4 FP,TCR-CD3 inh,HTRA1 inhibitor,SIAE confirm
CCCCNc1c(-c2cccc(-c3ccc(OC)cc3)c2)nc2cc(C)ccn12,1,22*,29,0,13,15
CN(c1ccccc1)S(=O)(=O)c1cccc(C(=O)NCCc2ccc(O)c(O)c2)c1,16,17*,28,-3,25,2
CCOc1cc(C(N)=O)cc(Cl)c1OCC,-3,17*,-2,0,0,1
CC(C)CN(C(=O)C1CCCCC1)C1CCS(=O)(=O)C1 (centres undefined),-2,18*,11,-3,4,3
O=C(CSc1nnc(SCc2cccc3ccccc23)s1)N/N=C/c1c[nH]c2ccccc12,17,30*,-8,8,-28,0
O=C(Nc1ccc(F)cc1)Nc1ccccc1NS(=O)(=O)c1cccs1,19,8,-7,2,-5,·
COc1cc(C(=O)NCCC2=CCCCC2)ccc1OC1CCN(C(C)=O)CC1,-4,19*,3,-1,-1,0
O=C(NC1CCCCCC1)c1cccc(N2CCCC2=O)c1,4,4,-1,3,1,·
COC(=O)CCC(=O)OC1(C)C(=O)C2=CN(Cc3ccc(OC)cc3)C(c3ccc(OC)cc3)=CC2=C(Br)C1=O (centres undefined),18,-1,15,-9,21,·
COc1cccc(NC(=O)Nc2nc(-c3ccc(OC)c(OC)c3)cs2)c1,34,34*,8,2,3,-6
Cc1cccc(/C=C/C(=O)c2ccc(NC3=NCCCS3)cc2)c1,-2,53*,-5,-3,-38,2
CSc1ccccc1NC(=O)Nc1cccc(Cl)c1,7,-16,-27,9,-49,·
O=C(Nc1ccc(Cl)cc1)Nc1nnc(CSCc2ccc(Cl)cc2)s1,10,-1,-1,3,-3,·
CC(=O)c1cccc(NC(=S)NCCCCc2ccccc2)c1,6,42*,-9,1,-35,47*
CCc1cc(C(=O)O)c(NC(=O)/C=C/c2ccc(OC)cc2)s1,25,-19,4,7,-5,·
COc1cc(NC(=O)[C@H]2O[C@@H](n3cnc4c(N)ncnc43)[C@H](O)[C@@H]2O)cc(OC)c1OC,2,61*,4,4,·,69*
Cc1cc(N)nc(SCC(=O)N2C(C)CCCC2C)n1 (centres undefined),-2,-5,11,-1,-5,·
COc1cc(NC(=O)CSc2nc3[nH]ncc3c(=O)n2-c2ccc(Cl)cc2)cc(OC)c1,10,-9,-48,-5,-37,·
COc1ccc(-n2nnnc2C2c3ccccc3C(=O)N2C2CCN(Cc3ccccc3)CC2)cc1 (centres undefined),1,21*,2,5,·,4
Nc1[nH]c(C(=O)c2ccccc2)c(-c2ccccc2Br)c1C(=O)NCCc1c[nH]c2ccccc12,11,19*,18,0,·,7
CN(C)c1ccc(CNc2ccc3c(c2)ncn3C(C)(C)C)cc1,-7,18*,3,3,11,3
CC#CCCCC(=O)Nc1ccccc1C(=O)O,7,19*,-2,7,4,3
CCOC(=O)c1ccccc1NC(=O)COC(=O)CCC(=O)c1ccc(C)cc1,-5,20*,4,-5,-11,-4
O=C(O)CCN1CC2([N+](=O)[O-])C=CC(=O)C([N+](=O)[O-])(C1)C2CC(=O)c1ccccc1 (centres undefined),34,17*,27,-3,-2,3
CCC(CC)C(=O)Nc1nnc(S(=O)(=O)N2CCCc3ccccc32)s1,16,3,-6,-1,-6,·
SMILES,rCAG binder,SIAE primary,mABHD4 FP,TCR-CD3 inh,HTRA1 inhibitor,SIAE confirm
Cc1ccc(-n2nc(C)c3c2OC(N)=C(C#N)C3c2ccncc2)cc1 (centres undefined),7,19*,22,3,9,5
COCCNc1nc(NCCOc2ccccc2)c2sc(-c3ccccc3)cc2n1,5,22*,22,-1,·,21*
CCOC(=O)N1CCC2(CC1)C(C(=O)C13CC4CC(CC(C4)C1)C3)C2(C#N)C#N (centres undefined),1,-6,-16,-4,0,·
COc1ccc(C(Nc2ccc(S(=O)(=O)N3CCOCC3)cc2)C(=O)NCCC(C)C)cc1OC (centres undefined),4,2,-3,-3,6,·
CC(=O)Nc1ccc(S(=O)(=O)N2CCCC3CCCCC32)cc1 (centres undefined),0,22*,-7,-4,-7,-3
Cc1cc(=O)c2c(o1)CC(C)(C)CC2=O,0,0,-7,-2,-5,·
CC(C)OP(=O)(c1ccc(N(C)C)cc1)C(Nc1ccccc1)c1cccnc1 (centres undefined),-1,2,3,3,3,·
CCOc1ccccc1/C=N/N1CCN(Cc2ccccc2)CC1,-5,6,4,-2,-2,·
O=C(O)CC(C(=O)O)c1ccc(OCCCCOc2ccc(C(CC(=O)O)C(=O)O)cc2)cc1 (centres undefined),6,19*,1,15,1,1
O=Nc1c(O)[nH]c2ccc(Cl)c(Cl)c12,8,63*,8,4,24,42*
O=C(/C=C/c1ccccc1)c1ccc(NC2=NCCCS2)cc1,-1,0,1,9,-19,·
CCC(C(=O)N1CCN(S(C)(=O)=O)CC1)c1ccccc1 (centres undefined),-5,-6,-2,-7,3,·
CC(C)Cn1c(SCC(N)=O)nnc1-c1cccc(S(=O)(=O)N2CCOCC2)c1,2,1,0,5,2,·
CCOc1ccc(CNc2ccc3c(c2)ncn3C(C)(C)C)cc1,-9,22*,0,9,4,-2
COc1ccc(N=C2SC(C(=O)O)CC(=O)N2C)cc1 (centres undefined),3,25*,6,5,6,-3
Cc1cc(NC(=O)CSCC(=O)Nc2ccccc2Oc2ccccc2)no1,-5,-2,0,1,-12,·
CCOC(=O)c1sc(NC(=O)Nc2cccc(Cl)c2)cc1C,32,18*,-4,1,-7,-6
COc1ccc(NC(=O)CSc2nnc(Cn3cnc4ccccc43)o2)cc1,-1,18*,-2,-4,8,0
O=C(NNC(=O)c1ccccc1Cl)c1cccs1,0,10,4,-5,6,·
CN1CCN(c2ccccc2NC(=O)C(Cc2ccccc2)n2cccc2)CC1 (centres undefined),-1,7,6,10,-5,·
O=C(O)c1ccccc1NN=Cc1ccccc1,3,18*,6,-8,3,2
Oc1ccc(Nc2nc(-c3ccc(O)cc3)cs2)cc1,7,8,10,-4,12,·
CC(=O)c1c(C)[nH]c(C(=O)Nc2ccc(N3CCCCCC3)cc2)c1C,5,26*,29,2,15,10
